Data taken from ChEMBL document CHEMBL1155387, “Substituted fused bicyclic pyrrolizinones as potent, orally bioavailable hNK1 antagonists” (Bioorg Med Chem Lett, 2010).
“And” between values parts separate entries of the source, which are not always exact repeats. Equal entries are not always repeated.

Key:
[1] = target: T1, Substance-P receptor (Homo sapiens, UniProt P25103); assay: Displacement of [125I]substance P from human NK1 receptor expressed in CHO cells; format: cell-based
In short: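 Competition binding: [125I]-labelled substance P displaced from cloned human NK1 receptor expressed in CHO cells; IC50 reported as mean of n = 3.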

[2] = target: T1, Substance-P receptor; assay: Displacement of [125I]substance P from human NK1 receptor expressed in CHO cells in the presence of 50 percent human serum; format: cell-based
[3] = target: T1, Substance-P receptor; assay: Antagonist activity at human NK1 receptor expressed in CHO cells assessed as inhibition of substance P-induced inositol phosphate generation at 100 nM; format: functional, cell-based
[4] = system: Gerbillinae; assay: Inhibition of GR-73632-induced foot tapping in gerbils at 3 mg/kg, iv after 24 hrs; format: functional; details: for inhibition in vivo at 3 mg/kg: Gerbillinae, iv, 24 h; for inhibition (INH): 3 mg/kg
In short: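 Gerbils dosed iv at 3 mg/kg; foot tapping induced by NK1 agonist GR73632 evaluated 24 h post-dose; percent inhibition of the tapping response.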

[5] = Displacement of diltiazem […] from calcium channel
In short: (§1)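 Ion-channel binding assay; IC50 values calculated for sodium channel and for calcium channel (diltiazem site).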

[6] = Inhibition of sodium channel; in short: as §1
[7] = system: Gerbillinae; assay: Inhibition of GR-73632-induced foot tapping in gerbils at 1 mg/kg, iv after 1 hr; format: functional
In short: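 Gerbils given 1 mg/kg iv; GR73632-induced foot tapping challenged 1 h after dosing; inhibition of tapping scored.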

T1 sequence (P25103 whole entry): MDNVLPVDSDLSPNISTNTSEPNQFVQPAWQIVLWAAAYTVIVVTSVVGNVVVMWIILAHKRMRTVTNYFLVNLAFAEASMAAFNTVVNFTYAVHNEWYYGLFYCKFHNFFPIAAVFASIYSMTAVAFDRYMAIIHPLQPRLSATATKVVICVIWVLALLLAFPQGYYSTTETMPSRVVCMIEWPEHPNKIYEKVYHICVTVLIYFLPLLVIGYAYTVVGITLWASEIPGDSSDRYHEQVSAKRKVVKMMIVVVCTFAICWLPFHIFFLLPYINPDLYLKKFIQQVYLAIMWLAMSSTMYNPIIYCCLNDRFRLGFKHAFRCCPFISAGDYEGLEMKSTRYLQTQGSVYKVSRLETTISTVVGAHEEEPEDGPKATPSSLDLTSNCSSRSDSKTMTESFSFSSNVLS

| SMILES | IC50 [1] | IC50 [2] | inhibition of substance P-induced inositol phosphate generation [3] | inhibition in vivo at 3 mg/kg [4] [%] | IC50 [5] | IC50 [6] | inhibition in vivo at 1 mg/kg [7] [%] | inhibition (INH) [4] [%] |
| --- | --- | --- | --- | --- | --- | --- | --- | --- |
| C[C@@H](O[C@H]1CN2C(=O)C(NCc3ccn[nH]3)C[C@H]2[C@@H]1c1ccc(F)cc1)c1cc(C(F)(F)F)cc(C(F)(F)F)c1 (stereo partly drawn) | 0.06 nM | 0.9 nM | 55% | 92 | 598 nM | 1470 nM | – | – |
| C[C@@H](O[C@H]1CN2C(=O)CC(NCc3ccn[nH]3)[C@H]2[C@@H]1c1ccc(F)cc1)c1cc(C(F)(F)F)cc(C(F)(F)F)c1 (stereo partly drawn) | 0.13 nM | 1.83 nM | 68% | 94 | 2390 nM | 2970 nM | – | – |
| C[C@@H](O[C@H]1CN2C(=O)CC(C)(N)[C@H]2[C@@H]1c1ccc(F)cc1)c1cc(C(F)(F)F)cc(C(F)(F)F)c1 (stereo partly drawn) | 0.08 nM | 0.42 nM | 45% | 100 | 767 nM | 1400 nM | – | – |
| C[C@@H](O[C@H]1CN2C(=O)C(n3cnnc3)C[C@H]2[C@@H]1c1ccc(F)cc1)c1cc(C(F)(F)F)cc(C(F)(F)F)c1 (single isomer, unassigned) [listing 1 of 2 here] | 0.05 nM | 1.8 nM | – | – | – | 5320 nM | 0 | – |
| C[C@@H](O[C@H]1CN2C(=O)C(C)(O)C[C@H]2[C@@H]1c1ccc(F)cc1)c1cc(C(F)(F)F)cc(C(F)(F)F)c1 (single isomer, unassigned) [listing 1 of 2 here] | 0.09 nM | 2.5 nM | – | 98 | 1870 nM | 4820 nM | – | – |
| C[C@@H](O[C@H]1CN2C(=O)C(O)C[C@H]2[C@@H]1c1ccc(F)cc1)c1cc(C(F)(F)F)cc(C(F)(F)F)c1 (single isomer, unassigned) [listing 1 of 2 here] | 0.14 nM | 5.6 nM | – | 95 | 8060 nM | 5140 nM | – | – |
| C[C@@H](O[C@H]1CN2C(=O)C(C)(O)C[C@H]2[C@@H]1c1ccc(F)cc1)c1cc(C(F)(F)F)cc(C(F)(F)F)c1 (single isomer, unassigned) [listing 2 of 2 here] | – | – | 70% | – | – | – | – | – |
| C[C@@H](O[C@H]1CN2C(=O)C(O)C[C@H]2[C@@H]1c1ccc(F)cc1)c1cc(C(F)(F)F)cc(C(F)(F)F)c1 (single isomer, unassigned) [listing 2 of 2 here] | – | – | 90% | – | – | – | – | – |
| C[C@@H](O[C@H]1CN2C(=O)C(n3cnnc3)C[C@H]2[C@@H]1c1ccc(F)cc1)c1cc(C(F)(F)F)cc(C(F)(F)F)c1 (single isomer, unassigned) [listing 2 of 2 here] | – | – | 74% | – | – | – | – | – |
| C[C@@H](O[C@H]1CN2C(=O)CC(O)[C@H]2[C@@H]1c1ccc(F)cc1)c1cc(C(F)(F)F)cc(C(F)(F)F)c1 (single isomer, unassigned; 18a) [listing 1 of 2 here] | 0.08 nM | 2.1 nM | – | 100 | 2380 nM | 1990 nM | – | – |
| C[C@@H](O[C@H]1CN2C(=O)CC(O)[C@H]2[C@@H]1c1ccc(F)cc1)c1cc(C(F)(F)F)cc(C(F)(F)F)c1 (single isomer, unassigned; 18a) [listing 2 of 2 here] | – | – | 65% | – | – | – | – | – |
| C[C@@H](O[C@H]1CN2C(=O)CC(O)[C@H]2[C@@H]1c1ccc(F)cc1)c1cc(C(F)(F)F)cc(C(F)(F)F)c1 (single isomer, unassigned; 18b) [listing 1 of 2 here] | 0.07 nM | 2.7 nM | – | – | – | – | – | – |
| C[C@@H](O[C@H]1CN2C(=O)CC(O)[C@H]2[C@@H]1c1ccc(F)cc1)c1cc(C(F)(F)F)cc(C(F)(F)F)c1 (single isomer, unassigned; 18b) [listing 2 of 2 here] | – | – | 79% | – | – | – | – | – |
| C[C@@H](O[C@H]1CN2C(=O)C(O)C[C@H]2[C@@H]1c1ccc(F)cc1)c1cc(C(F)(F)F)cc(C(F)(F)F)c1 (stereo in doubt; 2b) | – | – | 60% | – | – | – | – | – |
| C[C@@H](O[C@H]1CN2C(=O)C(N)C[C@H]2[C@@H]1c1ccc(F)cc1)c1cc(C(F)(F)F)cc(C(F)(F)F)c1 (stereo in doubt; 3a) [listing 1 of 2 here] | 0.27 nM | 2.1 nM | – | 99 | 98 nM | 2820 nM | – | – |
| C[C@@H](O[C@H]1CN2C(=O)C(N)C[C@H]2[C@@H]1c1ccc(F)cc1)c1cc(C(F)(F)F)cc(C(F)(F)F)c1 (stereo in doubt; 3a) [listing 2 of 2 here] | – | – | 92% | – | – | – | – | – |
| C[C@@H](O[C@H]1CN2C(=O)C(N)C[C@H]2[C@@H]1c1ccc(F)cc1)c1cc(C(F)(F)F)cc(C(F)(F)F)c1 (stereo in doubt; 3b) [listing 1 of 2 here] | 0.06 nM | 0.38 nM | – | – | 214 nM | 239 nM | – | 100 |
| C[C@@H](O[C@H]1CN2C(=O)C(N)C[C@H]2[C@@H]1c1ccc(F)cc1)c1cc(C(F)(F)F)cc(C(F)(F)F)c1 (stereo in doubt; 3b) [listing 2 of 2 here] | – | – | 59% | – | – | – | – | – |
| C[C@@H](O[C@H]1CN2C(=O)C(C)(O)C[C@H]2[C@@H]1c1ccc(F)cc1)c1cc(C(F)(F)F)cc(C(F)(F)F)c1 (stereo in doubt; 5b) [listing 1 of 2 here] | 0.04 nM | 0.8 nM | – | – | 2180 nM | 3200 nM | – | 100 |
| C[C@@H](O[C@H]1CN2C(=O)C(C)(O)C[C@H]2[C@@H]1c1ccc(F)cc1)c1cc(C(F)(F)F)cc(C(F)(F)F)c1 (stereo in doubt; 5b) [listing 2 of 2 here] | – | – | 45% | – | – | – | – | – |
| C[C@@H](O[C@H]1CN2C(=O)CC(N)[C@H]2[C@@H]1c1ccc(F)cc1)c1cc(C(F)(F)F)cc(C(F)(F)F)c1 (stereo in doubt; 15a) | – | – | 75% | – | – | – | – | – |
| C[C@@H](O[C@H]1CN2C(=O)CC(N)[C@H]2[C@@H]1c1ccc(F)cc1)c1cc(C(F)(F)F)cc(C(F)(F)F)c1 (stereo in doubt; 15b) [listing 1 of 2 here] | 0.08 nM and 0.11 nM | 0.77 nM and 1.8 nM | – | – | 1560 nM and 1360 nM | 4980 nM and 558 nM | – | – |
| C[C@@H](O[C@H]1CN2C(=O)CC(N)[C@H]2[C@@H]1c1ccc(F)cc1)c1cc(C(F)(F)F)cc(C(F)(F)F)c1 (stereo in doubt; 15b) [listing 2 of 2 here] | – | – | 87% and 63% | – | – | – | – | – |
| C[C@@H](O[C@H]1CN2C(=O)CC(C)(O)[C@H]2[C@@H]1c1ccc(F)cc1)c1cc(C(F)(F)F)cc(C(F)(F)F)c1 (stereo in doubt; 20a) [listing 1 of 2 here] | 0.07 nM | 1.1 nM | – | 96 | 2210 nM | 2210 nM | – | – |
| C[C@@H](O[C@H]1CN2C(=O)CC(C)(O)[C@H]2[C@@H]1c1ccc(F)cc1)c1cc(C(F)(F)F)cc(C(F)(F)F)c1 (stereo in doubt; 20a) [listing 2 of 2 here] | – | – | 28% | – | – | – | – | – |
| C[C@@H](O[C@H]1CN2C(=O)CC(C)(O)[C@H]2[C@@H]1c1ccc(F)cc1)c1cc(C(F)(F)F)cc(C(F)(F)F)c1 (stereo in doubt; 20b) [listing 1 of 2 here] | 0.06 nM | 2.6 nM | – | – | – | – | – | – |
| C[C@@H](O[C@H]1CN2C(=O)CC(C)(O)[C@H]2[C@@H]1c1ccc(F)cc1)c1cc(C(F)(F)F)cc(C(F)(F)F)c1 (stereo in doubt; 20b) [listing 2 of 2 here] | – | – | 57% | – | – | – | – | – |
| C[C@@H](O[C@H]1CN2C(=O)C(n3cnnc3)C[C@H]2[C@@H]1c1ccc(F)cc1)c1cc(C(F)(F)F)cc(C(F)(F)F)c1 (stereo in doubt; 21a) [listing 1 of 2 here] | 0.07 nM | 1.9 nM | – | – | > 10000 nM | > 10000 nM | – | – |
| C[C@@H](O[C@H]1CN2C(=O)C(n3cnnc3)C[C@H]2[C@@H]1c1ccc(F)cc1)c1cc(C(F)(F)F)cc(C(F)(F)F)c1 (stereo in doubt; 21a) [listing 2 of 2 here] | – | – | 81% | – | – | – | – | – |
